Data set [1] has as its system Hepatitis C virus. The data set is described as follows: Inhibition of HCV subtype 1b NS5B Cdelta21 RNA dependent RNA polymerase expressed in Escherichia coli JM109 assessed as inhibition of [alpha32P]CTP incorporation after 1 hr by scintillation assay. The arrangement: species or system Hepatitis C virus subtype 1b. As to conditions: JM 109, 1 h; call rule not given here.
The subject of data set [2] is Hepatitis C virus. As to the kind of experiment: Antiviral activity against HCV infected in human hepatoma cells. It is filed as functional, organism-based, Hepacivirus hominis.
Data set [3] is described as follows: AUC (0 to 24 hrs) in rat at 10 mg/kg, po. It is filed as ADME, organism-based. The arrangement: time < 24 hr, dose 10 mg/kg, route oral. To be noted: plasma.
Data set [4] is described as follows: Permeability from apical to basal side of human Caco2 cells. It is filed as ADME, cell-based. To be noted: Caco-2, read-out: permeability.
A short description of data set [5]: Drug uptake in rat liver at 10 mg/kg, po after 6 hrs. To be noted: read-out: Drug uptake. Also noted: dose 10 mg/kg, route oral. It is filed as ADME, organism-based. The procedure, abridged:
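Rats dosed orally at 10 mg/kg; liver tissue concentration measured 6 h after dosing, reported in ng/g.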

Data set [6] in a line: AUC (0 to 24 hrs) in dog at 2 mg/kg, po. It is filed as ADME, organism-based, Canis lupus familiaris. The arrangement: time < 24 hr, dose 2 mg/kg, route oral. To be noted: plasma.
The nature of data set [7]: Clearance in human hepatocytes assessed per million cells. It is filed as ADME, cell-based, Hepatocyte. To be noted: read-out: CLH.
Data set [8] deals with T1, Cytochrome P450 2D6 (Homo sapiens, UniProt P10635). The data set is described as follows: Inhibition of CYP2D6 co-incubated with substrate. It is filed as ADME.
T1 sequence (P10635 whole entry): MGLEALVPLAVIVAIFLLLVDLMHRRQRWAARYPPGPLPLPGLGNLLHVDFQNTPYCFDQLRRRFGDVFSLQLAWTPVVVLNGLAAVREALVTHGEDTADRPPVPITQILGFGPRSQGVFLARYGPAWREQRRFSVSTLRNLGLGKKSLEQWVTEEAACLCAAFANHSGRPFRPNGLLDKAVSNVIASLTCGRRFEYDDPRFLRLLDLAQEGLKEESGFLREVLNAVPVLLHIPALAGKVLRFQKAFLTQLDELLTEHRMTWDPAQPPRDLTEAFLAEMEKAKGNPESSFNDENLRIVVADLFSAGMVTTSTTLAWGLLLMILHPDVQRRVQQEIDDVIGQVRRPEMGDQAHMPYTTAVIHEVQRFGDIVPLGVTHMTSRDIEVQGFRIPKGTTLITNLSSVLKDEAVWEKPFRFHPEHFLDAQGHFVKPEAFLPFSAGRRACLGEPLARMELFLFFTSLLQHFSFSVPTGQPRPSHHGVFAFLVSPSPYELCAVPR
Data set [9] has as its target T2, Cytochrome P450 3A4 (Homo sapiens, UniProt P08684). The data set is described as follows: Inhibition of CYP3A4 co-incubated with substrate. It is filed as ADME.
The target of data set [10] is T3, Cytochrome P450 2C9 (Homo sapiens, UniProt P11712). The data set is described as follows: Inhibition of CYP2C9 co-incubated with substrate. It is filed as ADME.
T3 sequence (P11712 whole entry): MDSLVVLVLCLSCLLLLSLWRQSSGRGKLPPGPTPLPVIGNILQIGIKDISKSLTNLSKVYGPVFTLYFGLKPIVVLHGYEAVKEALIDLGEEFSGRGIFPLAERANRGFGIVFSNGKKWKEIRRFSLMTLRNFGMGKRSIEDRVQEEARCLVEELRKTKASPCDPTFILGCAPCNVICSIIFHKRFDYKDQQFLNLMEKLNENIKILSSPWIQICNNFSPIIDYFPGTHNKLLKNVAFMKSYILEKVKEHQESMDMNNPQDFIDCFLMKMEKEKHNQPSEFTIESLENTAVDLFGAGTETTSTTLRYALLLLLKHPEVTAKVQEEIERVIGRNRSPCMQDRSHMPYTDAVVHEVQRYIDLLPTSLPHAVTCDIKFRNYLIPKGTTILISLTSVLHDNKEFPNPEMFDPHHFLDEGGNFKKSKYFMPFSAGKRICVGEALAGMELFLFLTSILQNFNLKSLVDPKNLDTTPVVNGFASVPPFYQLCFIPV
Data set [11] addresses T4, Cytochrome P450 2C19 (Homo sapiens, UniProt P33261). As to the kind of experiment: Inhibition of CYP2C19 co-incubated with substrate. It is filed as ADME.
The target of data set [12] is T1, Cytochrome P450 2D6. As to the kind of experiment: Inhibition of CYP2D6 preincubated prior to substrate addition. It is filed as ADME.
The target of data set [13] is T2, Cytochrome P450 3A4. The data set is described as follows: Inhibition of CYP3A4 preincubated prior to substrate addition. It is filed as ADME.
Data set [14] deals with T3, Cytochrome P450 2C9. The data set is described as follows: Inhibition of CYP2C9 preincubated prior to substrate addition. It is filed as ADME.
Data set [15] has as its target T4, Cytochrome P450 2C19. The data set is described as follows: Inhibition of CYP2C19 preincubated prior to substrate addition. It is filed as ADME.
Data set [16] has as its target Voltage-gated inwardly rectifying potassium channel KCNH2 (Homo sapiens, UniProt Q12809). The data set is described as follows: Inhibition of human ERG at 10 uM by efflux assay.

T2 sequence (P08684 whole entry): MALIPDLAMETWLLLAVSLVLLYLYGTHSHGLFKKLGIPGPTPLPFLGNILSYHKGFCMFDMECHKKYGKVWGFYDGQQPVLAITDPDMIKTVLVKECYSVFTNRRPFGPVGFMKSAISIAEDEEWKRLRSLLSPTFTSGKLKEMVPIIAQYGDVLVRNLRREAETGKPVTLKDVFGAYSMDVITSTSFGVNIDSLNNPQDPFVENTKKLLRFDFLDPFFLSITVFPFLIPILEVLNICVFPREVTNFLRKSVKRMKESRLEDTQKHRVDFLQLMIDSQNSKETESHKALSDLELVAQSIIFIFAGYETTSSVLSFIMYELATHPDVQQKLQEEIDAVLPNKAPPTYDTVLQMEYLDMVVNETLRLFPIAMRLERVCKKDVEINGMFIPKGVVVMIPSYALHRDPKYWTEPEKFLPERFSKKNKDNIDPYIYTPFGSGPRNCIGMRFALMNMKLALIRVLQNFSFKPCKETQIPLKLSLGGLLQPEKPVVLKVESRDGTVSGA
T4 sequence (P33261 whole entry): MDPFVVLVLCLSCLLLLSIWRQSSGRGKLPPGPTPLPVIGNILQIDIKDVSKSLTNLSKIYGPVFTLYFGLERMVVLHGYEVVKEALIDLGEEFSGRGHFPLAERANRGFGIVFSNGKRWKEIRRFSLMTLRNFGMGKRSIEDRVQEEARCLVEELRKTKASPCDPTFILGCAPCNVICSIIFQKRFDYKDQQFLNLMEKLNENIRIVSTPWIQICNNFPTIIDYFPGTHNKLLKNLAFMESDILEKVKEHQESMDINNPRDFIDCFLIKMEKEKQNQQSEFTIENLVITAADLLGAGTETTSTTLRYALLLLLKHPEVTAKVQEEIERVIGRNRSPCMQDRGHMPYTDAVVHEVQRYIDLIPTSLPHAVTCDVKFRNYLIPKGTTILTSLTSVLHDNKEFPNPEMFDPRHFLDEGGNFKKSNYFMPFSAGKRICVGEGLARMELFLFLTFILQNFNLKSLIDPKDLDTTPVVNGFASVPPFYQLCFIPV
Chain of Voltage-gated inwardly rectifying potassium channel KCNH2 (Q12809 whole entry): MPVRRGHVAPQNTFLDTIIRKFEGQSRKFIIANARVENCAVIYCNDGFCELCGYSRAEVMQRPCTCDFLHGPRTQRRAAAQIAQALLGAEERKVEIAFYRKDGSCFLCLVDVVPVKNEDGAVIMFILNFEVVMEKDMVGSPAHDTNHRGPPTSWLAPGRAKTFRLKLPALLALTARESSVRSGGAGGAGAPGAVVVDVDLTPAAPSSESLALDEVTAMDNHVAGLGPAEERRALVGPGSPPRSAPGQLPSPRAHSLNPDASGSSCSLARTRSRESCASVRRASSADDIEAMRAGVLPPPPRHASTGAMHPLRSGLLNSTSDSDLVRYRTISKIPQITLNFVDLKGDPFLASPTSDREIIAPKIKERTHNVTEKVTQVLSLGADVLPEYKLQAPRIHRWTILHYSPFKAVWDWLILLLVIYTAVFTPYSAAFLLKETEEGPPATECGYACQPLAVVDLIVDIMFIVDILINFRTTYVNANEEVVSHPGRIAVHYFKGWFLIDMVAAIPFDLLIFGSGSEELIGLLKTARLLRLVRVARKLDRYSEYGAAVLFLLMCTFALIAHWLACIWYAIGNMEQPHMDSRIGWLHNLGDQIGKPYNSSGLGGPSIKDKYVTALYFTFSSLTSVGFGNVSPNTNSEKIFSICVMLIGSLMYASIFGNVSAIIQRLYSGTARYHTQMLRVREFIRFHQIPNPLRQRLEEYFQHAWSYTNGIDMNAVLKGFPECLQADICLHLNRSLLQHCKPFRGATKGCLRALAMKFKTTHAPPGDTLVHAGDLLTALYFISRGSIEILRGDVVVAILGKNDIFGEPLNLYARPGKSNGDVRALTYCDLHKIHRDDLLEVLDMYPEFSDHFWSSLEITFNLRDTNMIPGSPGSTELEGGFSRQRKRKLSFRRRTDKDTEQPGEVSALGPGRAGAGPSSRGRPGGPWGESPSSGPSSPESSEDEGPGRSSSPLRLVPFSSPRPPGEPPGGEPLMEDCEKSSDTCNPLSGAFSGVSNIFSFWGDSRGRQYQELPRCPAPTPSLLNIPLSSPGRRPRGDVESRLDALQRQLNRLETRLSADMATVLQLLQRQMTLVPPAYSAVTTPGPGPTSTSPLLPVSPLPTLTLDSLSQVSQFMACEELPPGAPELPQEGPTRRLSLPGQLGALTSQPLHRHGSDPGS

In the case of `Cc1cc2c(-c3ccc[nH]c3=O)c(C(=O)NS(=O)(=O)C3CC3)n(Cc3cc(F)ccc3F)c2cc1C(F)(F)F`, the 50% inhibitory concentration (IC50) – broadly, the concentration that gives 50% inhibition – in the data set with Hepatitis C virus [1] is 7 nM. For the same compound, the midpoint of the response in the data set on Hepatitis C virus [2], the EC50, lay at 280 nM. For the same compound, in data set [3], the AUC(0-t) (in general, exposure summed from dosing to a finite time, without extrapolation to infinity) at 24 h turned out to be 0.69 µM·h.
Take `CCS(=O)(=O)NC(=O)c1c(-c2ccc[nH]c2=O)c2cc(C)ccc2n1Cc1cc(F)ccc1F`: the IC50 in the data set with Hepatitis C virus [1] amounted to 10 nM. For the same compound, in the data set with Hepatitis C virus [2], the EC50 (commonly the midpoint of the concentration-response curve) stood at 200 nM. Further, the AUC(0-t) at 24 h in [3] stood at 11 µM·h.
Turning to `Cc1ccc2c(c1)c(-c1ccc[nH]c1=O)c(C(=O)NS(=O)(=O)C(C)C)n2Cc1cc(F)ccc1F`, in the data set with Hepatitis C virus [1], the IC50 is 7 nM. In the data set with Hepatitis C virus [2], this compound gave an EC50 of 90 nM. The same compound yielded an area under the curve AUC(0-t) at 24 h in data set [3] of 6.8 µM·h.
`Cc1ccc2c(c1)c(-c1ccc[nH]c1=O)c(C(=O)NS(=O)(=O)C1CC1)n2Cc1cc(F)ccc1F`: the IC50 in the data set with Hepatitis C virus [1] is 6 nM. Further, in the data set on Hepatitis C virus [2], a half-maximal response (EC50) required 90 nM. In addition, in data set [3], the AUC(0-t) at 24 h was 9.1 µM·h.
The matching figures for `O=C(NS(=O)(=O)C1CC1)c1c(-c2ccc[nH]c2=O)c2cc(C(F)(F)F)ccc2n1Cc1cc(F)ccc1F`: 3 nM, 50 nM and 4.8 µM·h.
The matching figures for `CCc1ccc2c(c1)c(-c1ccc[nH]c1=O)c(C(=O)NS(=O)(=O)CC)n2Cc1cc(F)ccc1F`: 6 nM, 80 nM and 4.6 µM·h.
Regarding `Nc1cc(Cn2c(C(=O)O)c(-c3ccc[nH]c3=O)c3cc(C(F)(F)F)ccc32)ccn1`, the IC50 in the data set with Hepatitis C virus [1] came to 17 nM. It took 100 nM to reach a half-maximal effect in the data set on Hepatitis C virus [2] (EC50). Further, the AUC(0-t) at 24 h in data set [3] is below 0.1 µM·h.
For the compound `O=C(NS(=O)(=O)C1CC1)c1c(-c2ccc[nH]c2=O)c2cc(CC(F)(F)F)ccc2n1Cc1cc(F)ccc1F`, the IC50 in the data set on Hepatitis C virus [1] was found to be 7 nM. This compound also had an EC50 in the data set with Hepatitis C virus [2] of 230 nM. Besides, in [3], the AUC(0-t) at 24 h came out at 0.67 µM·h.
Regarding `CC1(c2ccc3c(c2)c(-c2ccc[nH]c2=O)c(C(=O)NS(=O)(=O)C2CC2)n3Cc2cc(F)ccc2F)CC1`, in the data set on Hepatitis C virus [1], the IC50 stood at 6 nM. Moreover, the response in the data set with Hepatitis C virus [2] was half-maximal at 600 nM (EC50). The same compound came in with an AUC(0-t) at 24 h in [3] of 11 µM·h.
Consider `CCc1ccc2c(c1)c(-c1ccc[nH]c1=O)c(C(=O)NS(C)(=O)=O)n2Cc1cc(F)ccc1F`, for which, in the data set with Hepatitis C virus [1], the IC50 turned out to be 6 nM. This compound registered an EC50 with Hepatitis C virus [2] of 150 nM. Also, the AUC(0-t) at 24 h in data set [3] came to 72 µM·h.
`CCc1cc2c(-c3ccc[nH]c3=O)c(C(=O)NS(=O)(=O)C3CC3)n(Cc3cc(F)ccc3F)c2cc1F`: the IC50 in the data set with Hepatitis C virus [1] was 5 nM. It took 60 nM to reach a half-maximal effect in the data set on Hepatitis C virus [2] (EC50). Besides, the AUC(0-t) at 24 h in data set [3] was 6.4 µM·h.
As for `O=C(O)c1c(-c2ccc[nH]c2=O)c2cc(C(F)(F)F)ccc2n1Cc1ccc(F)cc1F`, in the data set on Hepatitis C virus [1], the IC50 amounted to 25 nM. The EC50 with Hepatitis C virus [2] stood at 100 nM.
For `CC(C)(C)c1ccc2c(c1)c(-c1ccc[nH]c1=O)c(C(=O)NS(=O)(=O)C1CC1)n2Cc1cc(F)ccc1F`, the IC50 in the data set with Hepatitis C virus [1] turned out to be 6 nM. This compound registered an EC50 in the data set with Hepatitis C virus [2] of 50 nM. The compound further came in with an AUC(0-t) at 24 h in data set [3] of 8 µM·h.
The matching figures for `CCc1ccc2c(c1)c(-c1ccc[nH]c1=O)c(C(=O)NS(=O)(=O)C(C)C)n2Cc1cc(F)ccc1F`: 5 nM, 100 nM and 0.8 µM·h.
Take `O=C(NS(=O)(=O)C1CC1)c1c(-c2ccc[nH]c2=O)c2cc(C(F)(F)F)c(F)cc2n1Cc1cc(F)ccc1F`: the IC50 with Hepatitis C virus [1] turned out to be 7 nM. The same compound gave an EC50 with Hepatitis C virus [2] of 280 nM.
In the case of `Cc1ccccc1Cn1c(C(=O)O)c(-c2ccc[nH]c2=O)c2cc(C(F)(F)F)ccc21`, the half-inhibitory concentration (IC50) in the data set with Hepatitis C virus [1] came to 9 nM. In the data set on Hepatitis C virus [2], this compound returned an EC50 of 100 nM.
The like results for `Nc1cc(Cn2c(C(=O)O)c(-c3ccc[nH]c3=O)c3cc(Br)ccc32)ccn1` were, in that order, 47 nM and 100 nM.
The like results for `Nc1cc(Cn2c(C(=O)O)c(-c3ccc[nH]c3=O)c3cc(OC(F)(F)F)ccc32)ccn1` were, in that order, 16 nM and 100 nM.
The matching figures for `C#Cc1ccc2c(c1)c(-c1ccc[nH]c1=O)c(C(=O)O)n2Cc1ccnc(N)c1`: 48 nM and 100 nM.
For `CCOc1ccc2c(c1)c(-c1ccc[nH]c1=O)c(C(=O)O)n2Cc1cc(F)ccc1F`, the IC50 in the data set on Hepatitis C virus [1] was 79 nM. Besides, the midpoint of the response in the data set on Hepatitis C virus [2], the EC50, lay at 100 nM.
With `CCc1ccc2c(c1)c(-c1ccc[nH]c1=O)c(C(=O)NS(=O)(=O)C1CC1)n2Cc1cc(F)ccc1F`, in the data set on Hepatitis C virus [1], the IC50 was 3 nM. Further, the response with Hepatitis C virus [2] was half-maximal at 60 nM (EC50). The compound further returned an AUC(0-t) at 24 h in data set [3] of 12 µM·h.
The like results for `Cc1ccc2c(c1)c(-c1ccc[nH]c1=O)c(C(=O)NS(C)(=O)=O)n2Cc1cc(F)ccc1F` were, in that order, 7 nM, 490 nM and 22 µM·h.
Turning to `Cc1cc2c(-c3ccc[nH]c3=O)c(C(=O)NS(=O)(=O)C3CC3)n(Cc3cc(F)ccc3F)c2cc1F`, the IC50 with Hepatitis C virus [1] was 8 nM; at Cytochrome P450 2D6 [8], above 20000 nM; on Cytochrome P450 3A4 [9] it was above 20000 nM; at Cytochrome P450 2C9 [10] it was above 20000 nM; on Cytochrome P450 2C19 [11], above 20000 nM; at Cytochrome P450 2D6 [12] it was above 20000 nM. Besides, the IC50 against Cytochrome P450 3A4 [13], against Cytochrome P450 2C9 [14] and on Cytochrome P450 2C19 [15] was above 20000 nM each time. In the data set with Hepatitis C virus [2], this compound returned an EC50 of 20 nM. The figures for the AUC(0-t) at 24 h in data set [3] and in data set [6] were 14 µM·h and 8 µM·h, respectively. For the same compound, in data set [4], the Papp A→B is 3.5 ×10⁻⁶ cm/s. Also, the concentration at 6 h in data set [5] came to 5850 ng/g. In addition, the hepatocyte CLint in data set [7] was below 1 µL/min/1e6 cells. For the same compound, the “inhibition (INH)” value in data set [16] is on record as “Not Active”.
As to `Nc1cc(Cn2c(C(=O)O)c(-c3ccc[nH]c3=O)c3cc(Cl)c(Cl)cc32)ccn1`, in the data set with Hepatitis C virus [1], the IC50 is 47 nM. Also, in the data set with Hepatitis C virus [2], the response was half-maximal at 100 nM (EC50).
As for `Cc1cc2c(-c3ccc[nH]c3=O)c(C(=O)NS(=O)(=O)C3CC3)n(Cc3cc(F)ccc3F)c2cc1Cl`, in the data set with Hepatitis C virus [1], the IC50 stood at 5 nM. Further, a half-maximal response in the data set on Hepatitis C virus [2] (EC50) required 150 nM.

The record behind these values is ChEMBL document CHEMBL2010765, “Structure-activity relationship (SAR) development and discovery of potent indole-based inhibitors of the hepatitis C virus (HCV) NS5B polymerase” (J Med Chem, 2012).
